Bioassay records as filed in PubChem.
Sampled rows, rich in hits. Any-hit rate of the full collection: about 4.9%.
STAT1 inh: inhibitors of IFN-gamma induced STAT1 signaling; NIH 3T3 STAT1-luciferase reporter, luminescence; inhibition, % at 5.5 µM; 200,000 compounds, 0.35% hits; AID 920;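 active = inhibition above a set limit, the mean inhibition across all tested compounds plus 3 SD, cut at about 34% in these data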;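 also: 0% = IFN-gamma with DMSO and 100% = IFN-gamma with 300 µM nifuroxazide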
STAT3 act-1: STAT3 signaling activation; U3A cells, IL-6 STAT3-luciferase reporter, luminescence; 100% = signal with IL-6 EC80 alone; activation (% of control), % at 5.6 µM; 190,000 compounds, 0.91% hits;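 active = activation above the screen-wide mean of compound activation plus 3 SD, cut at about 130% in these data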;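 also: 0% = background luminescence of wells with medium and substrate only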
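Assay system – human STAT1-deficient U3A cells with stable STAT3-luciferase reporter · Also added – IL-6 (33 ng/mL) · Schedule – compound 1 h, then IL-6 6 h at 37 °C · Technique – reporter luminescence signal · Evaluation – % activation versus median of IL-6-stimulated wells · Benchmarks – IL-6-only wells as 100% reference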
STAT1 act-1: activators of IFN-gamma induced STAT1 signaling. NIH 3T3 STAT1-luciferase reporter, luminescence; 100% = IFN-gamma alone, no compound. activation (% of control), % at 5.5 µM. 200,000 compounds, 2.6% hits. AID 932;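 active = activation above the screen-wide mean activation plus 3 SD, cut at about 130% in these data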;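 also: raw ratio to IFN-gamma control signal so 100% means no change and 0% no light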
STAT3 blocker: STAT3 signaling inhibition | 190,000 compounds, 0.89% hits | inhibition, % at 5.5 µM | U3A cells, IL-6 STAT3-luciferase reporter, luminescence; host cell line lacks STAT1 | AID 862;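 active = inhibition above the mean inhibition across all screened compounds plus 3 SD, cut at about 44% in these data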;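 also: 0% = DMSO only wells and 100% = 100 µM nifuroxazide control wells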
NF-kB expr up: compounds increasing NF-kB expression in human neuronal cells; fold change at 12.5 µM; NF-kB reporter expression; active compounds read high; 190,000 compounds, 1.6% hits; AID 1239; in the data active = fold change above about 3.3
APP 5'UTR act: APP 5'UTR luciferase reporter activation | SH-SY5Y APP 5'UTR luciferase reporter, luminescence; zero percent = DMSO vehicle wells | activation, % at 2 µM | 190,000 compounds, 1% hits;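 active = activation above a set limit, based on mean plus 3 SD of controls, cut at about 140% in these data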
STAT3 act-2: STAT3 activation, confirmation assay; shares compounds with STAT3 act-1; U3A STAT3-luciferase reporter, IL-6 potentiation, luminescence; U3A cells lack STAT1; 100 means same as IL-6 alone; potentiation (% of control), % at 5.7 µM; 1,200 compounds, 64% hits; AID 1267;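 active = percent activation of the STAT3 luciferase reporter above a set limit taken from the earlier primary screen, cut at about 130% in these data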;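 also: 0% = background signal of medium plus substrate and 100% = median of IL-6 with DMSO wells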
NFkB act 2: counter-screen for STAT3 activators: NF-kappaB activation; human cells, NF-kappaB reporter activation; activation (% of control), % at 5.7 µM; shares compounds with STAT3 act-1; 1,200 compounds, 11% hits; in the data active = activation above about 120%;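 also: reporter induced by TNF-alpha stimulation; 100% = median of stimulated DMSO wells and 0% = no signal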
STAT1 act-2: activates STAT1, counter-screen to STAT3 activators. shares compounds with STAT3 act-1. activation (% of control), % at 5.7 µM. 1,200 compounds, 13% hits. NIH 3T3 STAT1-luciferase reporter, IFN-gamma, luminescence;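 active = activation above the solvent-only control well mean plus 3 SD, set per screening run, cut at about 120% in these data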;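 also: 100% = IFN-gamma with DMSO median signal so 100% means no change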
* marks the source's active call; other numbers are inactive results; i = inactive; · = no result given.

SMILES	STAT1 inh	STAT3 act-1	STAT1 act-1	STAT3 blocker	NF-kB expr up	APP 5'UTR act	STAT3 act-2	NFkB act 2	STAT1 act-2
O=C(N/N=C/c1cccs1)c1cc(-c2ccncc2)nc2ccccc12	-8.8	138.4*	107.8	-39.6	2.8	-94.6	101.7	125.1*	106.2
COc1ccc2oc(=O)c(-c3nnc(N)s3)cc2c1	-22.0	107.8	120.2	-1.1	1.87	42.5	·	·	·
COC(=O)CCC(=O)NC(=S)Nc1sc(C)c(C)c1C(N)=O	1.5	139.5*	98.7	-46.8	1.3	-93.9	103.8	137.4*	105.8
CCCn1c(N2CCN(CC(=O)c3c[nH]c4ccccc34)CC2)nc2c1c(=O)[nH]c(=O)n2C	1.1	147.4*	99.0	-53.2	0.88	2.9	138.7*	103.8	97.4
Cn1c(=O)c(C(=O)Nc2ccccn2)c(O)c2ccccc21	-23.4	139.3*	121.4	-44.1	4.47*	3.5	178.4*	115.3	181.4*
Cc1cc(C)c2oc(-c3ccc(Cl)c(NC(=O)c4ccc(C#N)cc4F)c3)nc2c1	-11.1	173.2*	110.2	-81.4	1.86	2.0	165.2*	100.8	108.3
Cc1ccc(C(=O)c2cc([N+](=O)[O-])ccc2N2CCCCC2)c(C)c1	0.1	137.4*	99.9	-38.9	3.89*	-96.2	115.8	152.2*	107.7
O=C(Nc1scc(-c2ccccc2)c1C(=O)O)c1ccco1	-7.6	99.0	106.9	5.0	1.31	8.4	·	·	·
Cc1ccc(-n2[nH]c(C)c(C=Nc3cc(C)ccn3)c2=O)cc1	-6.3	138.2*	105.8	-41.9	1.26	24.2	102.2	100.6	102.7
CCCCNC(=O)CNC(=S)N(Cc1ccccc1F)C1CCCCC1	-0.2	103.4	100.4	4.6	1.16	18.2	·	·	·
COc1cccc(N=Nc2c(N)[nH]n3c(=O)c4c(nc23)CCCC4)c1	0.6	94.6	97.5	9.6	0.94	-4.6	·	·	·
CCNc1nc(NCC)n2c(SC(C(=O)Nc3cc(Cl)cc(Cl)c3)c3ccccc3)nnc2n1 (configuration not stated)	-6.7	104.4	106.0	-4.4	1.07	-19.1	·	·	·
O=C1OCC2=C1C(c1ccc(F)cc1)c1cc3c(cc1N2)OCO3 (configuration not stated)	0.0	136.2*	99.9	-36.1	2.88	-94.8	108.3	153.3*	105.7
CCN1CCN(C(=O)c2cc3c(-c4ccc(Cl)cc4)nn(C)c3s2)CC1	12.4	151.6*	88.7	-50.9	0.73	-16.8	134.4*	96.9	91.4
C/C(N)=C(/C#N)C(=O)CSc1nc2scc(-c3ccc(F)cc3)c2c(=O)n1C	-0.6	100.3	100.7	8.0	0.92	-15.1	·	·	·
O=C(O)c1ccccc1-n1c(-c2ccccc2)cc2c1CCCC2=O	9.4	100.9	89.6	4.7	0.91	3.7	·	·	·
Cc1cccc(/C=N/n2c(-c3cc(-c4ccccc4)n[nH]3)n[nH]c2=S)c1	0.8	103.7	99.3	-1.1	1.15	11.1	·	·	·
FC(F)(F)c1nnc2c(Sc3ccccn3)nc3ccccc3n12	15.8	141.3*	85.8	-40.0	1.18	28.3	146.2*	121.8*	127.7*
CCN(CCO)Cc1csc2ccc(C(C)(C)C)cc12	-0.6	92.3	100.6	12.6	0.83	11.8	·	·	·
C#CCOc1ccc(C2C3=C(COC3=O)Nc3cc4c(cc32)OCO4)cc1OC (configuration not stated)	-12.5	142.6*	109.5	-42.7	·	-94.6	116.1	159.0*	115.3
COC(=O)c1ccc(NC(=O)C2CCCO2)cc1 (configuration not stated)	0.1	87.9	100.0	23.4	1.6	11.1	·	·	·
COc1ccccc1NC(=O)Nc1cccnc1	-6.7	106.8	104.7	-3.3	1.15	2.8	·	·	·
N#CC(c1ccccc1)N(CCCCl)C(=O)c1ccc(Br)cc1 (configuration not stated)	-14.4	94.4	112.8	6.8	1.37	-8.0	·	·	·
O=C1NCCCC1C(=O)Nc1ccccc1C(F)(F)F (configuration not stated)	-3.3	99.6	103.0	5.0	1.02	17.4	·	·	·
COc1cc(S(=O)(=O)Nc2ccc3cn[nH]c3c2)ccc1Cl	11.3	120.9	88.9	-10.0	0.88	40.2	·	·	·
SMILES	STAT1 inh	STAT3 act-1	STAT1 act-1	STAT3 blocker	NF-kB expr up	APP 5'UTR act	STAT3 act-2	NFkB act 2	STAT1 act-2
Clc1ccc(CSc2ccc(-c3ccco3)nn2)cc1	-24.9	96.9	121.8	7.2	1.93	5.2	·	·	·
CC1=NN(c2ccccc2)C(=O)/C1=C/c1ccc[nH]1	-8.0	150.4*	107.1	-64.8	1.31	31.9	159.8*	119.9	117.0
COc1ccc2c(c1)oc(=O)c1ccccc12	-20.5	91.9	117.7	11.3	1.52	14.1	·	·	·
COc1ccccc1-c1nnc(SCC(=O)N2CCOCC2)o1	-26.2	151.4*	123.8	-59.9	1.59	25.3	159.2*	105.8	106.2
CCn1c(COc2cccc(C)c2C)nnc1SCC(=O)Nc1cc(C)on1	-0.5	98.2	101.1	2.9	1.35	-12.8	·	·	·
COc1ccc(OC)c2c1sc(=NC(=O)c1ccco1)n2C	-6.0	166.4*	105.4	-76.2	0.87	6.4	138.6*	105.2	105.0
c1cncc(-c2noc(-c3cccc4ccccc34)n2)c1	-28.4	188.5*	125.7	-105.7	3.01	-7.4	176.4*	123.7*	147.9*
COC(=O)C1=C(C)NC2=C(C(=O)CCC2)C1c1coc2ccccc2c1=O (configuration not stated)	14.5	139.5*	85.5	-39.0	0.9	-13.3	146.9*	106.7	109.7
O=C(/C=C/c1ccccc1)C1=C(O)C(=O)N(CCO)C1c1ccccc1[N+](=O)[O-] (configuration not stated)	-0.6	143.7*	98.6	-46.7	1.24	-20.5	152.0*	104.0	82.3
Cc1cc(NC(=O)Cc2cccs2)no1	0.9	143.3*	99.2	-47.4	1.26	-1.2	130.8	108.3	99.8
CCn1c(=NC(=O)c2ccco2)sc2cccc(F)c21	-23.7	144.3*	121.2	-47.6	1.68	36.2	130.4	113.5	125.1*
C=CCC(C=C)[N+]1(CC(=O)OC)CCCCC1 (configuration not stated)	-7.3	102.5	104.8	5.8	1.13	8.0	·	·	·
C=CCN1C(=O)C(CC(=O)Nc2ccc(OCCC)cc2)N(CCCN2CCN(Cc3ccccc3)CC2)C1=S (configuration not stated)	0.1	103.4	99.4	-1.8	0.94	3.2	·	·	·
